Experimental data from ChEMBL document CHEMBL1138514, “Rhodamine inhibitors of P-glycoprotein: an amide/thioamide "switch" for ATPase activity” (J Med Chem, 2009).

Tests used:
[1] = tested on: CCN(CC)C(=O)c1ccc(-c2c3ccc(=[N+](C)C)cc-3[se]c3cc(N(C)C)ccc23)s1; experiment: not read
[2] = tested on: COc1ccc(-c2c3ccc(=[N+](C)C)cc-3sc3cc(N(C)C)ccc23)cc1OC; experiment: not read
[3] = tested on: C[N+](C)=c1ccc2c(-c3ccccc3)c3cc4c5c(c3[te]c-2c1)CCCN5CCC4; experiment: not read
[4] = tested on: CN(C)c1cccc(-c2c3ccc(=[N+](C)C)cc-3[se]c3cc(N(C)C)ccc23)c1; experiment: not read
[5] = tested on: CN(C)c1ccc2c(-c3ccc(N4CCOCC4)cc3)c3ccc(=[N+](C)C)cc-3sc2c1; experiment: not read
[6] = tested on: CN(C)c1ccc2c(-c3ccc(C(=O)O)s3)c3ccc(=[N+](C)C)cc-3sc2c1; experiment: not read
[7] = tested on: COc1ccc(-c2c3ccc(=[N+](C)C)cc-3[se]c3cc(N(C)C)ccc23)cc1OC; experiment: not read
[8] = tested on: CN(C)c1ccc2c(CCCOc3ccccc3)c3ccc(=[N+](C)C)cc-3sc2c1; experiment: not read
[9] = tested on: CN(C)c1ccc2c(-c3ccccc3)c3ccc(=[N+](C)C)cc-3[te]c2c1; experiment: not read
[10] = tested on: CN(C)c1ccc2c(-c3ccsc3C(=O)O)c3ccc(=[N+](C)C)cc-3sc2c1; experiment: not read
[11] = tested on: COc1cccc(-c2c3ccc(=[N+](C)C)cc-3[se]c3cc(N(C)C)ccc23)c1; experiment: not read
[12] = tested on: COc1cccc(-c2c3ccc(=[N+](C)C)cc-3[te]c3cc(N(C)C)ccc23)c1; experiment: not read
[13] = tested on: CN(C)c1cccc(-c2c3ccc(=[N+](C)C)cc-3[te]c3cc(N(C)C)ccc23)c1; experiment: not read
[14] = tested on: CN(C)c1ccc(-c2c3ccc(=[N+](C)C)cc-3[te]c3cc(N(C)C)ccc23)cc1; experiment: not read
[15] = tested on: CN(C)c1ccc2c(-c3ccc(C(=O)O)s3)c3ccc(=[N+](C)C)cc-3[te]c2c1; experiment: not read
[16] = tested on: CN(C)c1ccc2c(-c3ccsc3C(=O)O)c3ccc(=[N+](C)C)cc-3[se]c2c1; experiment: not read
[17] = tested on: COC(=O)c1ccccc1-c1c2ccc(=[N+](C)C)cc-2sc2cc(N(C)C)ccc12; experiment: (§1) Induction of mouse cysteine-less MDR3 ATPase activity by apparent Michaelis-Menten constant
How it was run: (§2)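 Isolated P-gp ATPase activity is measured as inorganic phosphate released across a range of rhodamine concentrations. KM is the apparent Michaelis-Menten constant, the concentration giving half-maximal stimulation of ATPase activity.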

[18] = tested on: CCN(CC)C(=O)c1ccccc1-c1c2ccc(=[N+](C)C)cc-2sc2cc(N(C)C)ccc12; experiment: as §1
How it was run: as §2

[19] = tested on: CCN(CC)C(=O)c1ccc(-c2c3ccc(=[N+](C)C)cc-3[se]c3cc(N(C)C)ccc23)s1; experiment: as §1
How it was run: as §2

[20] = tested on: COc1ccc(-c2c3ccc(=[N+](C)C)cc-3sc3cc(N(C)C)ccc23)cc1OC; experiment: as §1
How it was run: as §2

[21] = tested on: CN(C)c1ccc2c(-c3ccccc3C(=O)O)c3ccc(=[N+](C)C)cc-3sc2c1; experiment: as §1
How it was run: as §2

[22] = tested on: CCN(CC)C(=O)c1ccc(-c2c3ccc(=[N+](C)C)cc-3sc3cc(N(C)C)ccc23)s1; experiment: as §1
How it was run: as §2

[23] = tested on: CN(C)c1ccc2c(CCCOc3ccccc3)c3ccc(=[N+](C)C)cc-3sc2c1; experiment: as §1
How it was run: as §2

[24] = tested on: COc1cccc(-c2c3ccc(=[N+](C)C)cc-3[se]c3cc(N(C)C)ccc23)c1; experiment: as §1
How it was run: as §2

[25] = tested on: CN(C)c1ccc2c(-c3ccc(CCl)cc3)c3ccc(=[N+](C)C)cc-3oc2c1; experiment: as §1
How it was run: as §2

[26] = tested on: CCOC(=O)c1ccc(-c2c3ccc(=[N+](C)C)cc-3sc3cc(N(C)C)ccc23)s1; experiment: as §1
How it was run: as §2

[27] = tested on: CN(C)c1ccc2c(-c3ccsc3C(=O)O)c3ccc(=[N+](C)C)cc-3[se]c2c1; experiment: as §1
How it was run: as §2

[28] = tested on: COc1ccc(-c2c3ccc(=[N+](C)C)cc-3sc3cc(N(C)C)ccc23)cc1; experiment: not read

In the case of “ATP-dependent translocase ABCB1 (Homo sapiens)”, the Km [1] is reported as 0.68 µM, the Km [2] is reported as 4.9 µM and the Km [3] is reported as 4.4 µM. For the same substance, the Km [4] was 3.5 µM, the Km [5] was 10 µM and the Km [6] was 140 µM. The Km [7] was 8.3 µM, the Km [8] was 3.2 µM and the Km [9] was 8.3 µM. The Km [10] was 111 µM, the Km [11] was 3.3 µM and the Km [12] was 3.2 µM. For the same substance, the Km [13] was 2 µM, the Km [14] was 9 µM and the Km [15] was 9.6 µM. It also gave a Km [16] of 56 µM.

“ATP-dependent translocase ABCB1 (Mus musculus)” was tested, and the Km [17] was 266 µM, the Km [18] was 5.7 µM and the Km [19] was 3.6 µM. It also gave a Km [20] of 35 µM, a Km [21] of 56 µM and a Km [22] of 3.4 µM. For the same substance, the Km [23] was 6 µM, the Km [24] was 44 µM and the Km [25] was 77 µM. For the same substance, the Km [26] was 156 µM, the Km [27] was 29 µM and the Km [28] was 75 µM. It also gave a Km [7] of 67 µM.
